Laboratory results as given in ChEMBL document CHEMBL1142301, “2'-deoxy cyclic adenosine 5'-diphosphate ribose derivatives: importance of the 2'-hydroxyl motif for the antagonistic activity of 8-substituted cADPR derivatives” (J Med Chem, 2008).
Active and inactive are the calls of the source. The rule behind the calls is not given here.

Columns and labels:
[1] = test system: Jurkat; assay: Agonist activity at human cADPR receptor in Jurkat T cells assessed as stimulation of calcium release at 100 uM; format: functional, cell-based
Outline: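 Saponin-permeabilized Jurkat T cells in intracellular buffer (20 mM HEPES, 110 mM KCl, 2 mM MgCl2, 5 mM KH2PO4, 10 mM NaCl, pH 7.2) with no extracellular Ca2+. Cells were kept on ice 2 h to reseal stores, then reloaded with ATP plus creatine phosphate/creatine kinase. Compound was added once stores were refilled. Ca2+ read by fura2 free acid (ex 340/380, em 495 nm), calibrated with CaCl2 and EGTA/Tris.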

[2] = test system: Jurkat; assay: (§1) Antagonist activity at human cADPR receptor in Jurkat T cells assessed as inhibition of cyclic ADP-ribose-induced calcium release; format: functional, cell-based
Outline: (§2)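 Jurkat T cells were saponin-permeabilized, resealed 2 h on ice and reloaded with Ca2+ via ATP and a creatine phosphate/creatine kinase regenerating system, in pH 7.2 KCl/HEPES intracellular buffer. Analogue inhibition of Ca2+ release evoked by 30 µM cADPR was followed by fura2 ratio (340/380 nm ex, 495 nm em), calibrated per run. IC50 values were taken from concentration–response curves.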

[3] = test system: Jurkat; assay: Antagonist activity at human cADPR receptor in Jurkat T cells assessed as inhibition of inositol-1,4,5-triphosphate-induced calcium release; format: functional, cell-based
Outline: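 Permeabilized, store-reloaded Jurkat T cells in pH 7.2 intracellular buffer with fura2 free acid (ex 340/380 nm, em 495 nm). Analogues were tested at 100 µM against Ca2+ release triggered by 4 µM InsP3.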

[4] = test system: Jurkat; assay: Agonist activity at human cADPR receptor in Jurkat T cells assessed as stimulation of calcium release at 100 uM
[5] = as §1; format: functional, cell-based; outline: as §2
[6] = Antagonist activity at cADPR receptor in sea urchin egg homogenates assessed as inhibition of calcium release; format: functional, tissue-based, Lytechinus pictus
Outline: (§3)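 Lytechinus pictus eggs were spawned by intracoelomic 0.5 M KCl, dejellied and washed. Eggs were homogenized in 250 mM K gluconate, 250 mM N-methylglucamine, 20 mM HEPES, 1 mM MgCl2, pH 7.2, with 1 mM ATP, creatine kinase, phosphocreatine and protease inhibitors. Ca2+ read with 3 µM fluo-3 at 17 °C (ex 506, em 526 nm) in stirred homogenate. EC50/IC50 values come from concentration–response curves.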

[7] = (§4) Agonist activity at human cADPR receptor in sea urchin egg homogenates assessed as stimulation of calcium release; format: functional, tissue-based, Lytechinus pictus; outline: as §3
[8] = test system: Lytechinus pictus; assay: as §4; format: functional, tissue-based; outline: as §3
[9] = test system: Lytechinus pictus; assay: Agonist activity at human cADPR receptor in intact sea urchin egg assessed as stimulation of calcium release; format: functional
Outline: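 Intact Lytechinus pictus eggs were microinjected with rhod dextran (~10 µM intracellular), then exposed to 100 or 400 µM analogue in the bath. Ca2+ was imaged by confocal microscopy (ex 543 nm, em >560 nm).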

Row | IC50 [5] [µM] | Compound | Activity [1] | Activity [3] | also measured
1 | 0.2 | Nc1nc2c(N)[n+]3cnc2n1[C@@H]1O[C@H](COP(=O)(O)OP(=O)([O-])OC[C@H]2O[C@@H]3[C@H](O)[C@@H]2O)[C@@H](O)[C@H]1O | Active | inactive | Activity [4]: Active; IC50 [6]: 105 nM; EC50 [7]: 89 µM
2 | 10 | Nc1c2nc(Br)n3c2nc[n+]1[C@@H]1O[C@H](COP(=O)([O-])OP(=O)(O)OC[C@H]2O[C@@H]3[C@H](O)[C@@H]2O)[C@@H](O)[C@H]1O | Active | inactive | –
3 | 8 | COc1nc2c(N)[n+]3cnc2n1[C@H]1C[C@H](O)[C@@H](COP(=O)(O)OP(=O)([O-])OC[C@H]2O[C@@H]3[C@H](O)[C@@H]2O)O1 | Active | inactive | –

The next lines start with the molecule.

Row | Compound | IC50 [5] [µM] | Activity [1] | Activity [3] | also measured
4 | Nc1c2ccn3c2nc[n+]1[C@@H]1O[C@H](COP(=O)([O-])OP(=O)(O)OC[C@H]2O[C@@H]3C[C@@H]2O)[C@@H](O)[C@H]1O | – | Active | – | Activity [2]: inactive
5 | Nc1c2nc(-c3ccccc3)n3c2nc[n+]1[C@@H]1O[C@H](COP(=O)([O-])OP(=O)(O)OC[C@H]2O[C@@H]3C[C@@H]2O)[C@@H](O)[C@H]1O | – | Active | – | –
6 | Nc1c2nc(-c3ccccc3)n3c2nc[n+]1[C@@H]1O[C@H](COP(=O)([O-])OP(=O)(O)OC[C@H]2O[C@@H]3[C@H](O)[C@@H]2O)[C@@H](O)[C@H]1O | – | Active | – | –
7 | Nc1c2nc(Br)n3c2nc[n+]1[C@@H]1O[C@H](COP(=O)([O-])OP(=O)(O)OC[C@H]2O[C@@H]3C[C@@H]2O)[C@@H](O)[C@H]1O | – | Active | – | Activity [8]: Active; Activity [9]: Active
8 | Nc1c2ncn3c2nc[n+]1[C@@H]1O[C@H](COP(=O)([O-])OP(=O)(O)OC[C@H]2O[C@@H]3[C@H](O)[C@@H]2O)[C@@H](O)[C@H]1O | – | Active | inactive | –
9 | Nc1nc2c(N)[n+]3cnc2n1[C@H]1C[C@H](O)[C@@H](COP(=O)(O)OP(=O)([O-])OC[C@H]2O[C@@H]3[C@H](O)[C@@H]2O)O1 | 6 | Active | inactive | IC50 [6]: 220 nM; EC50 [7]: > 89 µM
